The text below walks through data of PMC3537910 (European journal of nuclear medicine and molecular imaging, 2012).

“And” between values parts separate entries of the source, which are not always exact repeats. Identical values can stand only once.

The conditions of data set [1]: reference compound; cited from earlier work.
In data set [2] the target is T1, mGluR1 (Homo sapiens, UniProt Q13255). Type of data set: cell-based. Particulars: from IC50 8.9 and 118 nM. Put shortly: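 Calcium mobilization was measured in cells expressing individual human mGlu receptors (1, 2, 3, 4, 5, 7, 8). Agonism: % stimulation by test compound alone relative to maximal glutamate response. Antagonism: % inhibition of the EC90 glutamate response. Potentiation: % increase of an EC10 glutamate response relative to the ECmax response.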
T1 sequence (Q13255 19-1194): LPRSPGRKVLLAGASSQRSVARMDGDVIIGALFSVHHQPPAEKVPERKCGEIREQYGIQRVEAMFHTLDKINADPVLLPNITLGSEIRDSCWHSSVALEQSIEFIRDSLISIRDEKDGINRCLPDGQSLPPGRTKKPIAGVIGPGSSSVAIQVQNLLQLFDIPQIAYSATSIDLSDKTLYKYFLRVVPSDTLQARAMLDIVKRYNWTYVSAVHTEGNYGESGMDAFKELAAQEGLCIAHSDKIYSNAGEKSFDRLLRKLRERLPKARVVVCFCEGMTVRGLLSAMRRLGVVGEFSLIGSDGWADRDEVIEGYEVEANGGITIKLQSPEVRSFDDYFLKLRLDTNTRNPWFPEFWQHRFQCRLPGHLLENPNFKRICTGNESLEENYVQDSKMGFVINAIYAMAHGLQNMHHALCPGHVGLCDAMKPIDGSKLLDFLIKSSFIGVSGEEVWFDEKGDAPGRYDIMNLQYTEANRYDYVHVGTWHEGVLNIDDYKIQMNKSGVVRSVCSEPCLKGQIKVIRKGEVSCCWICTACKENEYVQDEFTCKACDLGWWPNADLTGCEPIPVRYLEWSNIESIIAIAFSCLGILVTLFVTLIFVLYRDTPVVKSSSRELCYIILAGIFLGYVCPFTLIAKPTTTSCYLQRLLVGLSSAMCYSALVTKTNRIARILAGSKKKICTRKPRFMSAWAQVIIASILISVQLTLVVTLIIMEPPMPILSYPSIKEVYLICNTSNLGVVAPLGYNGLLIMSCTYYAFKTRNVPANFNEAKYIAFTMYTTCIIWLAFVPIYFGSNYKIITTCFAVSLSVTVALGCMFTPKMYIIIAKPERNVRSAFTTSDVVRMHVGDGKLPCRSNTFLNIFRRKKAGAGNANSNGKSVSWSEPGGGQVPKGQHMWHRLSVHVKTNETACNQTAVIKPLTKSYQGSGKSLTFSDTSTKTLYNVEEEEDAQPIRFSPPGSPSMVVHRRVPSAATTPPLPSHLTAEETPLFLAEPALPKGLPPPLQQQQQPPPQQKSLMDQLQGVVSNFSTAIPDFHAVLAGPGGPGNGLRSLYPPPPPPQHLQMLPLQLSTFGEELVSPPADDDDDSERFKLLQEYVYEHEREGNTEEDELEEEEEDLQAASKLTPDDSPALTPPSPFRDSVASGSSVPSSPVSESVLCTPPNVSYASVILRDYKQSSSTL

Data set [3] concerns the target T1, mGluR1. Description: competition binding assay with 3H-LSN456066, human. Particulars: humans.
Data set [4] is described as follows: metabolic stability in liver microsomes, mouse. Type of data set: in vitro ADME. Particulars: mouse hepatic microsomes, 30 minutes, n = 3. A general note: Microsomes from liver hold many membrane-bound enzymes, among them those of drug oxidation.
Data set [5] in a line: metabolic stability in liver microsomes, rat. It is filed as in vitro ADME. Particulars: rat hepatic microsomes, 30 minutes, n = 2.
The nature of data set [6]: metabolic stability in liver microsomes, dog. Type of data set: in vitro ADME. Particulars: dog hepatic microsomes, 30 minutes, n = 3.
The nature of data set [7]: metabolic stability in liver microsomes, monkey. It is filed as in vitro ADME. Particulars: monkey hepatic microsomes, 30 minutes, n = 2.
The target in another data set is human P-gp (Homo sapiens, UniProt P08183). Description: P-gp substrate identification in MDCK cells transfected with wild-type MDR1. Type of data set: in vitro ADME.
Sequence of human P-gp (P08183 whole entry): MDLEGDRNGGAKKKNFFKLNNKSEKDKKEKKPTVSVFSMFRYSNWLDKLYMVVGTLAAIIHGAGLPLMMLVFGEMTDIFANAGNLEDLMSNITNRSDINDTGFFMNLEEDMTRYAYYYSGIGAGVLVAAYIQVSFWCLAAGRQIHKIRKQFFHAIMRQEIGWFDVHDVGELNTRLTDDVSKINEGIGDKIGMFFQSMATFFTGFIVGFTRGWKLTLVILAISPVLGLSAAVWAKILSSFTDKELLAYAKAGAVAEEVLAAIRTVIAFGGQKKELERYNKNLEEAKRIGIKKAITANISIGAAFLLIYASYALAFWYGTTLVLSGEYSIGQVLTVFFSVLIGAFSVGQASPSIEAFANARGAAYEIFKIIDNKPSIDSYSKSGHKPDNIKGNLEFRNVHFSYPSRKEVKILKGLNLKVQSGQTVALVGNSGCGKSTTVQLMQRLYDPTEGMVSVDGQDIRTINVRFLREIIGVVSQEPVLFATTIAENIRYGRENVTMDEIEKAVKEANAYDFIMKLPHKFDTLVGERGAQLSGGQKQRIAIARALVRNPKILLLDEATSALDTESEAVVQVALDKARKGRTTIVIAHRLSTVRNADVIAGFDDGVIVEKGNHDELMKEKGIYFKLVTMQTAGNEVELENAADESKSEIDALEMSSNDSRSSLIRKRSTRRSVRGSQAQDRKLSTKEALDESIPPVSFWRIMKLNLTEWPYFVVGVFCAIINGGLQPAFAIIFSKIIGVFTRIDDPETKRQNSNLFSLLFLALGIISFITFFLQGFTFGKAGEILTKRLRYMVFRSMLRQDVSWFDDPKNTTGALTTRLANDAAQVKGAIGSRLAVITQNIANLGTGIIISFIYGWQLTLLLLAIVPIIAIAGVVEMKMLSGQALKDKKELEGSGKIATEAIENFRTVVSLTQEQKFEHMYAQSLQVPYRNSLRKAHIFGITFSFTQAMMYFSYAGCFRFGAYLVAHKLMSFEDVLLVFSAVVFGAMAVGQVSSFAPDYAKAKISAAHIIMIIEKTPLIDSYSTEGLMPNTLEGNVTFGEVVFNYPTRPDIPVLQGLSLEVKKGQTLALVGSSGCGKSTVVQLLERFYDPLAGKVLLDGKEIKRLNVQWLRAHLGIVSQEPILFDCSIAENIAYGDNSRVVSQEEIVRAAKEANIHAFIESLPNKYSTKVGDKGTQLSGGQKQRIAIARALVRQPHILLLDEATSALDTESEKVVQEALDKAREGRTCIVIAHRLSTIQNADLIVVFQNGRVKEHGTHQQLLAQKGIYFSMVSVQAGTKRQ
Data set [8] can be described thus: LC-MS/MS rat brain kinetic analysis with non-labeled tracer. Type of data set: in vivo. Particulars: 10 μg/kg dose, 15 minutes.
The target of data set [9] is T2, mGluR1 (Rattus norvegicus, UniProt P23385). Description: mGluR1 occupancy experiment, non-labeled JNJ16259685 as tracer. It is filed as in vivo. Particulars: oral administration.
T2 sequence (P23385 19-1199): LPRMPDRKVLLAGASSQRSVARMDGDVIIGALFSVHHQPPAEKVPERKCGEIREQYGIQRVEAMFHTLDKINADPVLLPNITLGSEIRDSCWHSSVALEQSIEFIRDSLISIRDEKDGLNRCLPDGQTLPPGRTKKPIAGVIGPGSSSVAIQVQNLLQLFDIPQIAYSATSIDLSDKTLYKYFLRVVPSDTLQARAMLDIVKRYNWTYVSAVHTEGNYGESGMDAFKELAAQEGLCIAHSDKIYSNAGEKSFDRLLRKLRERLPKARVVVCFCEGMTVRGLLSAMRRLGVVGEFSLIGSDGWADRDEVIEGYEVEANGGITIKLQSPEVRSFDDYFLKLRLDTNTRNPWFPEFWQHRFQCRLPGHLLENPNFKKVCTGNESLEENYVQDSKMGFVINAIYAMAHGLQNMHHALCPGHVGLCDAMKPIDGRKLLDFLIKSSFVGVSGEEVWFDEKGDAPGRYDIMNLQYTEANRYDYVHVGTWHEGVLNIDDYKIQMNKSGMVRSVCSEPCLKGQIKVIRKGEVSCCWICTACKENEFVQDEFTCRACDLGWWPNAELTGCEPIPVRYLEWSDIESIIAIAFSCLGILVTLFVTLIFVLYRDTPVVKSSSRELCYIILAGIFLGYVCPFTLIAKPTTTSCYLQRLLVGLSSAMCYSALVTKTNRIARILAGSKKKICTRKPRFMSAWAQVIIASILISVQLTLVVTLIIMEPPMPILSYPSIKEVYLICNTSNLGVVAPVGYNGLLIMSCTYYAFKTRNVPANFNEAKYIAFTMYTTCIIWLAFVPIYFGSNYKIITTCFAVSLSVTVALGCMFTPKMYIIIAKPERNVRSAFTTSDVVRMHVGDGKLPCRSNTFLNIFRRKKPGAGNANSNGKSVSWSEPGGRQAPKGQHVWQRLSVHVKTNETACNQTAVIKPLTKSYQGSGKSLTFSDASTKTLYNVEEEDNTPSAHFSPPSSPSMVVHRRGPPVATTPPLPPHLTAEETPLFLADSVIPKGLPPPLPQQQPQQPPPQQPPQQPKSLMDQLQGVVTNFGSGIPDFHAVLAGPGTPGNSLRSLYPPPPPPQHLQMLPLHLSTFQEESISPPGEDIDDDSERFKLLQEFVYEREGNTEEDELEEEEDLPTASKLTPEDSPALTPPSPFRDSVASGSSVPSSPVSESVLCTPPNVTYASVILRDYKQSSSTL
The conditions of data set [10]: mouse, in vivo.
Data set [11] is described as follows: calibrated Mouse Brain Uptake Assay. Particulars: cMBUA.
Data set [12] is described as follows: LogD7.4 measurement in octanol. Type of data set: physicochemical. Particulars: n = 6.
Data set [13] deals with T2, mGluR1. Description: PET imaging, specific binding in rat brain. It is filed as in vivo. Particulars: baseline vs blocked scans.
A further data set addresses mGluR5 (Rattus norvegicus, UniProt P31424). Description: PET imaging, cross-reactivity with mGluR5 receptors. It is filed as in vivo.
For data set [14] the following is noted: one hour at 37 °C.
For the next data set, the system named is ABCB1 (P-gp). Particulars: wild type vs knock-out mice, PET.
For the next data set, the target named is ABCG2 (BCRP) (Mus musculus, UniProt Q7TMS5). Particulars: wild type vs knock-out mice, PET.
Data set [15] deals with T2, mGluR1. Description: pharmacological validation: blocking of LY2428703 tracer specific binding. Type of data set: in vivo. Particulars: i.v. administration, LY2428703 as non-labeled tracer.
Where [16] appears, read: MDCK monolayers overexpressing human P-gp.
Setting [17] is: rat brain, 30 minutes after injection.
The mark [18] stands for this setting: rat cerebellum, 30 minutes after injection.
[19] abbreviates: rat, 30 minutes after injection.
Where [20] appears, read: tissue without blood, mean of two measurements.

Sequence of mGluR5 (P31424 21-1203): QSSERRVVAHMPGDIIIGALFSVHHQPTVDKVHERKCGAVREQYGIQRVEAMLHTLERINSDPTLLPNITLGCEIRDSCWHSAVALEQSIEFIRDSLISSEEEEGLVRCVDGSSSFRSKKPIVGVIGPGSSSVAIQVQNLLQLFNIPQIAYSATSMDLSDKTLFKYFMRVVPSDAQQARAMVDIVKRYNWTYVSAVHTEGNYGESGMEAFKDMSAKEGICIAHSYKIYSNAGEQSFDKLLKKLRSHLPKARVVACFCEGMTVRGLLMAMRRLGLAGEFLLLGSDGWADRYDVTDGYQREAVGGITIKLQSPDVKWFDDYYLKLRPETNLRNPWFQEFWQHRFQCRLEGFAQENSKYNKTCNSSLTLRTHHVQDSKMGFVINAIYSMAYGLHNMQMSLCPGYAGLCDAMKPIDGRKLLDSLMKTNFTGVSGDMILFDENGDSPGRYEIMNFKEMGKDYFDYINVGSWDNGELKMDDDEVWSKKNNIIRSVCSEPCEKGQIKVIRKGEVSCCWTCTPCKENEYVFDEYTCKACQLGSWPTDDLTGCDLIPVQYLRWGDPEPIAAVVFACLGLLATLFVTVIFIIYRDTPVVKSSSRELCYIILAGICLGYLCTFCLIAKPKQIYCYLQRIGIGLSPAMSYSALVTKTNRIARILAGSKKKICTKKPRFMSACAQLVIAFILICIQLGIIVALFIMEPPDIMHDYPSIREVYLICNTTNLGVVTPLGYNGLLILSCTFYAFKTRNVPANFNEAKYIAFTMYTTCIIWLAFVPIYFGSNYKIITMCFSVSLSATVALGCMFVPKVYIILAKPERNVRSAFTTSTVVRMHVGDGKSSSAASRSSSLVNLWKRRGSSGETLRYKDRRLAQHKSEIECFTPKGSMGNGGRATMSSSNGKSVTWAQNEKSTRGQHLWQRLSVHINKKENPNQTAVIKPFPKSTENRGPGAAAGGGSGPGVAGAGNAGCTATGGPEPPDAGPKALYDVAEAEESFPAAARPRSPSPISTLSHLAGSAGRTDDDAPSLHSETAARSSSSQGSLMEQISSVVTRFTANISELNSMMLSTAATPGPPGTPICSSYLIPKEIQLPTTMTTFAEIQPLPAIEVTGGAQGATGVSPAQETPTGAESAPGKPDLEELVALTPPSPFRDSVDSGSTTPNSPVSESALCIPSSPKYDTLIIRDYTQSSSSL

With `[3H]O[3H]` [tritiated water], the “brain levels, percent of the dose” value in data set [1] is given as 1.9 ± 0.2%.

Consider `COc1ccc(-c2nsc(NC(=O)[C@@H]3C[C@H]3C)c2C)cc1` [LY2428703], for which the “affinity for mGluR1 relative to mGluR5” value on mGluR1 [2] is greater than 10 fold. Further, the “affinity of LY2428703 relative to LSN2606428” value on mGluR1 [3] was “about 20 fold”. Moreover, the “percent of compound metabolized” value in [4] was determined as 79.5 ± 14.7%; in data set [5], 91.1 ± 3.4%; in [6] it was 65.0 ± 15.5%; in data set [7], 90.1 ± 3.1%. Further, the B-A/A-B flux ratio on human P-gp (setting [16]) is reported as ~ 1.0. The P-gp substrate identification entry on human P-gp (setting [16]) is “not a P-gp substrate”. For the same molecule, the mass balance recovery at human P-gp (MDCK monolayers, n=8) is 108 ± 10%. Further, the passive permeability coefficient at human P-gp (MDCK monolayers, n=8) is 620 ± 30 nm/s and 600 nm/s. Moreover, the “tracer level in rat cerebellum” value in data set [8] is given as 330 % SUV. Also, the “rat mGluR1 occupancy” value at mGluR1 [9] is recorded as “dose-dependently occupied”. In [10], the “clearance from brain, percent loss in concentration from five to 60 minutes” value is given as greater than 95%. Also, the “clearance from plasma, percent loss in concentration from five to 60 minutes” value in data set [10] is listed as greater than 95%. Further, the “dose distributed to brain as percent of cardiac output” value in [11] is listed as 84%. The “blood-brain barrier permeability coefficient” value in data set [11] (mouse) was determined as 190 nm/s. The “percent of dose delivered to the brain” value in data set [11] (mouse, over the 10-fold range of doses) was 1.2–1.6% and 1.6 ± 0.2%.

In the case of `Cc1c(-c2ccc(O[11CH3])cc2)nsc1NC(=O)[C@@H]1C[C@H]1C` [^11C-LY2428703], the LogD7.4 in data set [12] was 4.02 ± 0.09. In addition, on mGluR1 [13], the “PET signal in rat cerebellum” value was “large specific and displaceable signal”. In addition, the “affinity for mGluR5s in vivo (PET)” value on mGluR5 (rats pretreated with MTEP 5 mg/kg) is “negligible affinity”. Further, the “stability in rat whole blood and brain homogenates” value in data set [14] was “no biotransformation products were detected”. Further, the “regional concentration ratios of the radiometabolite” value (cerebellum/brain, cerebellum/plasma, brain/plasma) was less than 1.0. In addition, under setting [17], the “parent radioligand, % of brain radioactivity” value is on record as 82.7% and the “radiometabolite, % of brain radioactivity” value is listed as 17.2%. Under setting [18], the “parent radioligand, % of cerebellar radioactivity” value was 96.2% and > 96%; the “radiometabolite, % of cerebellar radioactivity” value was ~ 3.5% and 3.7% and 3–4%. Besides, for the setting “rat plasma, 30 minutes after injection”, the “parent radioligand, % of plasma radioactivity” value stood at 75%. Under setting [19], the “%SUV concentration of parent in brain” value was determined as 49 %SUV, the “%SUV concentration of parent in cerebellum” value was found to be 156 %SUV, the “%SUV concentration of parent in plasma” value is on record as 122 %SUV and the “%SUV concentration of parent in urine” value worked out at 2.7 %SUV. Further, under setting [19], the “%SUV concentration of the major radiometabolite in brain” value came to 10.2 %SUV, the “%SUV concentration of the major radiometabolite in cerebellum” value came out at 6.1 %SUV, the “%SUV concentration of the major radiometabolite in plasma” value amounted to 38.5 %SUV and the “%SUV concentration of the major radiometabolite in urine” value stood at 161 %SUV. For the same molecule, under setting [19], the “parent concentration ratio brain/plasma” value was less than 1.0; the “parent concentration ratio cerebellum/brain” value was 3.2 and 3.2–3.5; the “parent concentration ratio cerebellum/plasma” value came out at 1.3. Moreover, under setting [20], the “parent radioligand in brain” value worked out at 48 %SUV; the “parent radioligand in cerebellum” value was 169 %SUV; the “parent radioligand, % of brain activity” value was 82.5%; the “parent radioligand, % of cerebellar activity” value amounted to 95.8%. Moreover, under setting [20], the radiometabolite in brain was found to be 9.5 %SUV; the radiometabolite in cerebellum was found to be 5.6 %SUV; the “radiometabolite, % of brain activity” value was determined as 16.5%; the “radiometabolite, % of cerebellar activity” value is recorded as 3.3%. Also, in the data set on ABCB1 (P-gp), the “substrate for ABCB1 transporter at the blood-brain barrier” value is reported as “not a substrate”. For the same molecule, the “substrate for ABCG2 transporter at the blood-brain barrier” value on ABCG2 (BCRP) was “not a substrate”.

On to `COC1CCC(C(=O)c2ccc3nc4c(cc3c2)CCCO4)CC1` (stereo not drawn) [JNJ16259685], for which the “in vivo mGluR1 ED50” value at mGluR1 [15] was 1.4 ± 0.1 mg/kg.

Turning to `Cc1nc(C#Cc2cccnc2)cs1` [MTEP, 3-((2-Methyl-4-thiazolyl)ethynyl)pyridine, reference compound], the “effect of pretreatment on forebrain uptake of 11C-LY2428703” value at mGluR5 (5 mg/kg, rat, n=2) is reported as “not affected”.
